As a reminder, the IC50 is the concentration at which inhibition is half-maximal. What is called EC50 is the midpoint of the concentration-response curve. As a reminder, the CC50 is the concentration at which the toxic effect on the cells reaches its halfway point. For orientation: logP means the decadic logarithm of the partition coefficient of the neutral form, usually between octanol and water. A lower logP goes with a more hydrophilic compound.

Structures are written as SMILES.

The nature of data set [1]: Inhibition of wild type recombinant Toxoplasma gondii CDPK1 using syntide-2 substrate after 30 mins by Kinase-Glo luminescent assay. For orientation: Kinase-Glo measures the ATP left after a reaction by luminescence.
The target of data set [2] is Cyclin-dependent kinase 5/CDK5 activator 1 (Homo sapiens, UniProt Q00535). The data set is described as follows: Inhibition of human recombinant CDK5/P25 expressed in Escherichia coli using histone H1 substrate after 30 mins by scintillation and luminescence counting method in presence of [gamma-33P]ATP.
Sequence of Cyclin-dependent kinase 5/CDK5 activator 1 (Q00535 whole entry): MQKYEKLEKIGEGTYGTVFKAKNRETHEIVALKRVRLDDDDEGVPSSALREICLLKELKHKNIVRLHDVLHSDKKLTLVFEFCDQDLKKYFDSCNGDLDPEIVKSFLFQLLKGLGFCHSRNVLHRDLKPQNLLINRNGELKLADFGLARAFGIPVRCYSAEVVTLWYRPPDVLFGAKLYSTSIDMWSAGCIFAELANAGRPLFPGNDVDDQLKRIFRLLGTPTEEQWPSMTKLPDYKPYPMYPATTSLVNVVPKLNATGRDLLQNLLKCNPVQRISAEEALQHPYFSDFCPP
Sequence of Cyclin-dependent kinase 5/CDK5 activator 1 (Q15078 whole entry, further chain): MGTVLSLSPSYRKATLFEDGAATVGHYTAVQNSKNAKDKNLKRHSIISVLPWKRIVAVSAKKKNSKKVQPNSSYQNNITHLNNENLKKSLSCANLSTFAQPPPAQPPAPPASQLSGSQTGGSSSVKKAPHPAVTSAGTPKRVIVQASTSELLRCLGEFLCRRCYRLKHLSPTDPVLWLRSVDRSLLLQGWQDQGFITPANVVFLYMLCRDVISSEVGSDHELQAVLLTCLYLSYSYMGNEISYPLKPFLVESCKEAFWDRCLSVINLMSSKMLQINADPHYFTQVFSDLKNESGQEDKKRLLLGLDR
In data set [3] the target is Receptor-interacting serine/threonine-protein kinase 3 (Homo sapiens, UniProt Q9Y572). The data set is described as follows: Inhibition of full length human GST-tagged RIPK3 expressed in Spodoptera frugiperda Sf9 cells after 30 mins by scintillation and luminescence counting method in the presence of [gamma-33P]ATP.
Sequence of Receptor-interacting serine/threonine-protein kinase 3 (Q9Y572 whole entry): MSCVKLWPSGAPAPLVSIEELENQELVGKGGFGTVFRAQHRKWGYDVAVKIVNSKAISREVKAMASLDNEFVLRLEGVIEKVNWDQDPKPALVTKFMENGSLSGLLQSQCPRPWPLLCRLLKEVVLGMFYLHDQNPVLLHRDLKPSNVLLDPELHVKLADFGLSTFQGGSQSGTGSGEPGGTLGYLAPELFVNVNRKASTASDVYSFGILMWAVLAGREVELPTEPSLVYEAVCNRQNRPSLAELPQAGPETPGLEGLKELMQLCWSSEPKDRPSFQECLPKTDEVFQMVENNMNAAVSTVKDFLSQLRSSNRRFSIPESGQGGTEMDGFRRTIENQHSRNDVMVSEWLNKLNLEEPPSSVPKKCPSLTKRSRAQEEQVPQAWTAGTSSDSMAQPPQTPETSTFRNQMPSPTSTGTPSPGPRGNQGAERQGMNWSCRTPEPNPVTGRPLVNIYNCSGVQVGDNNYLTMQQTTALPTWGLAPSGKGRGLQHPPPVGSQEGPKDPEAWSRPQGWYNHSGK
Data set [4] is described as follows: Inhibition of porcine brain CK1-delta/epsilon using CKS peptide substrate after 30 mins by scintillation and luminescence counting method in presence of [gamma-33P]ATP. More on the design: species or system Sus scrofa.
The target of data set [5] is Glycogen synthase kinase-3 (Sus scrofa, UniProt B2LUN4+I6LNT8). The experiment in a line: Inhibition of porcine brain GSK-3 alpha/beta using GS-1 substrate after 30 mins by scintillation and luminescence counting method in the presence of [gamma-33P]ATP.
Data set [6] concerns the target T1, Serine/threonine-protein kinase haspin (Homo sapiens, UniProt Q8TF76).
T1 sequence (Q8TF76 whole entry): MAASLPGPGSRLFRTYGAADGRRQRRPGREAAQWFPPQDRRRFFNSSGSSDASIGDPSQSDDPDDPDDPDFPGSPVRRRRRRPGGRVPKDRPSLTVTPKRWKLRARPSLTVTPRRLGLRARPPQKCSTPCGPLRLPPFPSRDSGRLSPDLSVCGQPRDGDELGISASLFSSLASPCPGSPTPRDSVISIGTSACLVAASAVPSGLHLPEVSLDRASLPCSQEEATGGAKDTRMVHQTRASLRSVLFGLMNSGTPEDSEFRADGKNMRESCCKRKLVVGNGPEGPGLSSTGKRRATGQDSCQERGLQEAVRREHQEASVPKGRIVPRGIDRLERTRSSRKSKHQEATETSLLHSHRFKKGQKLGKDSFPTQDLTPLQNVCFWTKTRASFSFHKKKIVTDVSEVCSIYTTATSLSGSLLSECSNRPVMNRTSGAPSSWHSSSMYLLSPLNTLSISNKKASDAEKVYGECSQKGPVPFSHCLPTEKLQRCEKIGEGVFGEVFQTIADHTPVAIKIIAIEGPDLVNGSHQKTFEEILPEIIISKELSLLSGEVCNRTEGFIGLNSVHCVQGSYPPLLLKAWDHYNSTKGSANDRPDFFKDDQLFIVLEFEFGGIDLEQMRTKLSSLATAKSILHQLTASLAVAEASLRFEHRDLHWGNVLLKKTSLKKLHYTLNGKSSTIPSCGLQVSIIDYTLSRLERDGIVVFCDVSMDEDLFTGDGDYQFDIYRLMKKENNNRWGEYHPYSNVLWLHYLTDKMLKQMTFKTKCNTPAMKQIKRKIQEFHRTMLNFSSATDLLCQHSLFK
The experiment in a line: Inhibition of human recombinant haspin kinase domain expressed in Escherichia coli BL21-KRX using histone H3 (1 to 21) peptide substrate after 30 mins by scintillation and luminescence counting method in the presence of [gamma-33P]ATP.

Data set [7] concerns Toxoplasma gondii. The data set is described as follows: Antiparasitic activity against Toxoplasma gondii RH tachyzoite expressing beta-galactosidase assessed as inhibition of tachyzoite invasion into human foreskin fibroblast host cells after 96 hrs by colorimetric microtitre assay. In kind it is functional, organism-based. Summed up:
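Invasion of HFF host cells by a recombinant T. gondii strain carrying bacterial β-galactosidase was judged indirectly from parasite growth inhibition in a colorimetric microtiter format.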

The nature of data set [8]: Cytotoxicity against HFF assessed as cell proliferation after 96 hrs by alamar blue reduction assay. In kind it is cell-based. Particulars: human, HFF cells. Summed up: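 Non-specific toxicity to HFF host cells was measured by Alamar Blue reduction as a quantitative read-out of cell proliferation, with the CC50 derived.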
For orientation: The colour change of resazurin is a common sign of viable cells or microbes.

Data set [9] is described as follows: Lipophilicity, log P of the compound. Particulars: octanol/water. In kind it is physicochemical.

With `CN1CCN(c2ccc3nc(-c4cccc5c4OCCO5)c(-c4ccncc4)n3n2)CC1`, the IC50 in data set [1] was 1.23 µM; in [2] it was over 10 µM; in [3], over 10 µM; in [4], 2 µM; in data set [5], over 10 µM; in data set [6] it was over 10 µM. The EC50 in data set [7] came out at 0.94 µM. The CC50 at 96 h in [8] was over 50 µM.

For `CN1CCN(c2ccc3nc(-c4cccc(C(=O)N5CCOCC5)c4)c(-c4ccncc4)n3n2)CC1`, the IC50 was 3.05 µM in data set [1]; over 10 µM in data set [2]; over 10 µM in data set [3]; over 10 µM in data set [4]; over 10 µM in data set [5]; 3.9 µM in [6]. Moreover, the EC50 in data set [7] is over 5 µM. Further, the CC50 at 96 h in [8] stood at 6.4 µM. In data set [9], the logP is under 3.

For the compound `CN1CCN(c2ccc3nc(-c4ccc(-c5ccccc5)s4)c(-c4ccncc4)n3n2)CC1`, the IC50 was 3.58 µM in data set [1]; over 10 µM in [2]; over 10 µM in data set [3]; over 10 µM in data set [4]; over 10 µM in data set [5]; over 10 µM in data set [6]. Also, the EC50 in data set [7] amounted to 3.07 µM. The CC50 at 96 h in data set [8] was determined as 6.8 µM. The logP in data set [9] is 5.

For `CCOc1ccc2c(-c3nc4ccc(N5CCN(C)CC5)nn4c3-c3ccncc3)cccc2c1`, the IC50 in data set [1] was 0.91 µM; in data set [2], over 10 µM; in data set [3] it was 1.7 µM; in [4] it was over 10 µM; in [5] it was over 10 µM; in data set [6], over 10 µM. In data set [7], the EC50 was determined as 1.71 µM. Moreover, in data set [8], the CC50 at 96 h worked out at 7.6 µM. In addition, the logP in data set [9] is 5.

Take `CN1CCN(c2ccc3nc(-c4cccc(-c5ccsc5)c4)c(-c4ccncc4)n3n2)CC1`: the IC50 in data set [1] is 0.5 µM; in data set [2], over 10 µM; in data set [3] it was 0.3 µM; in data set [4] it was at least 10 µM; in [5], 7.6 µM; in data set [6], over 10 µM. Further, in [7], the EC50 came out at 0.61 µM. The CC50 at 96 h in data set [8] came to 6.3 µM. Also, the lipophilicity (logP) in data set [9] turned out to be 5.

With `CN1CCN(c2ccc3nc(-c4cccc5c4OCO5)c(-c4ccccc4)n3n2)CC1`, the IC50 is 5.4 µM in [1]; over 10 µM in [2]; over 10 µM in data set [3]; at least 10 µM in [4]; 2.2 µM in data set [5]; over 10 µM in data set [6]. For the same compound, the EC50 in data set [7] came out at 1.9 µM. Besides, the CC50 at 96 h in data set [8] was found to be 21.9 µM.

Regarding `CN1CCN(c2ccc3nc(-c4cccc(-c5ccccc5)c4)c(-c4ccncc4)n3n2)CC1`, the IC50 in data set [1] is 0.44 µM; in data set [2], over 10 µM; in data set [3], 0.45 µM; in [4], over 10 µM; in [5], over 10 µM; in data set [6], over 10 µM. Besides, the EC50 in data set [7] came to 1 µM. Also, the CC50 at 96 h in data set [8] was determined as 10.9 µM.

As for `CN1CCN(c2ccc3nc(-c4cccc5c4OCO5)c(-c4ccncc4)n3c2)CC1`, the concentration for half-maximal inhibition (IC50) in data set [1] was 0.85 µM; in data set [2], over 10 µM; in data set [3], over 10 µM; in [4], over 10 µM; in data set [5], over 10 µM; in [6], over 10 µM. Besides, the concentration giving a half-maximal response (EC50) in data set [7] was over 5 µM. Besides, in data set [8], the CC50 at 96 h is over 50 µM.

`CN1CCN(c2ccc3nc(-c4ccc(-c5ccccc5)cc4)c(-c4ccncc4)n3n2)CC1`: the IC50 in data set [1] was 3.43 µM; in data set [2] it was over 10 µM; in [3], over 10 µM; in data set [4] it was over 10 µM; in [5], over 10 µM; in data set [6], over 10 µM. In addition, the EC50 in data set [7] is over 5 µM. The CC50 at 96 h in data set [8] is 13.7 µM.

As for `c1cc2c(c(-c3nc4cccnn4c3-c3ccncc3)c1)OCO2`, the IC50 in data set [1] is 0.22 µM; in data set [2], over 10 µM; in [3], 5.5 µM; in data set [4], 2.4 µM; in data set [5] it was 3.5 µM; in data set [6], over 10 µM. Besides, the EC50 in data set [7] was found to be 1.28 µM. The 50% cytotoxic concentration (CC50) at 96 h in data set [8] stood at 8.2 µM. The compound further showed a lipophilicity (logP) in data set [9] of 5.

As to `CCc1nc(N)nc(N)c1-c1ccc(Cl)cc1` [PYRIMETHAMINE], the EC50 in [7] came out at 0.34 µM. The CC50 at 96 h in data set [8] is over 50 µM.

On to `CN1CCN(c2ccc3nc(-c4ccc5c(c4)OCO5)c(-c4ccncc4)n3n2)CC1`, for which the IC50 in [1] is 0.15 µM; in data set [2], over 10 µM; in data set [3], 7.6 µM; in [4] it was 0.15 µM; in data set [5] it was over 10 µM; in [6] it was over 10 µM. For the same compound, the EC50 in data set [7] turned out to be 0.63 µM. The CC50 at 96 h in data set [8] is 17.5 µM.

Take `CN1CCN(c2ccc3nc(-c4ccc5c(c4)OCCO5)c(-c4ccncc4)n3n2)CC1`: the half-inhibitory concentration (IC50) in data set [1] is 0.11 µM; in [2] it was over 10 µM; in [3], over 10 µM; in [4], at least 10 µM; in data set [5], over 10 µM; in data set [6], over 10 µM. For the same compound, the EC50 in data set [7] is 0.49 µM. Further, the CC50 at 96 h in data set [8] worked out at 7.6 µM. The logP in data set [9] is under 3.

For `CN1CCN(c2ccc3nc(-c4cccc(-c5cccs5)c4)c(-c4ccncc4)n3n2)CC1`, the IC50 in data set [1] was 0.37 µM; in data set [2], over 10 µM; in data set [3] it was 0.27 µM; in data set [4] it was 3.1 µM; in [5], 10 µM; in data set [6], over 10 µM. Besides, in data set [7], the EC50 was 1.42 µM. Besides, the CC50 at 96 h in [8] was determined as 6.7 µM. Also, the logP in data set [9] amounted to 5.

As to `CN1CCN(c2ccc3nc(-c4ccc(C(=O)N5CCOCC5)cc4)c(-c4ccncc4)n3n2)CC1`, the IC50 was over 5 µM in data set [1]; over 10 µM in [2]; over 10 µM in [3]; over 10 µM in data set [4]; over 10 µM in [5]; over 10 µM in data set [6]. For the same compound, the 50% effective concentration (EC50) in data set [7] was over 5 µM. The CC50 at 96 h in data set [8] is 14.1 µM.

Take `CN1CCN(c2ccc3nc(-c4cccc5c4OCO5)c(-c4cccnc4)n3n2)CC1`: the 50% inhibitory concentration (IC50) in data set [1] is 6.5 µM; in data set [2] it was over 10 µM; in [3], over 10 µM; in data set [4], over 10 µM; in data set [5], over 10 µM; in data set [6], over 10 µM. The EC50 in data set [7] is over 5 µM. For the same compound, in data set [8], the CC50 at 96 h is 35.9 µM.

For the compound `COc1cccc(-c2nc3ccc(N4CCN(C)CC4)nn3c2-c2ccncc2)c1`, the IC50 in [1] is 0.009 µM; in data set [2], over 10 µM; in data set [3], at least 10 µM; in data set [4], 0.4 µM; in data set [5], 8.8 µM; in [6], over 10 µM. Besides, the half-maximal effective concentration (EC50) in [7] stood at 0.05 µM. Further, in data set [8], the CC50 at 96 h amounted to 38 µM.

In the case of `COc1ccc2c(-c3nc4ccc(N5CCN(C)CC5)nn4c3-c3ccncc3)cccc2c1`, the IC50 in [1] was 0.5 µM; in data set [2] it was over 10 µM; in data set [3], 1.2 µM; in data set [4], over 10 µM; in data set [5], over 10 µM; in data set [6] it was over 10 µM. The EC50 in data set [7] stood at 2.21 µM. For the same compound, in [8], the CC50 at 96 h turned out to be 20.9 µM.

With `CN1CCN(c2ccc3nc(-c4ccc5ncsc5c4)c(-c4ccncc4)n3n2)CC1`, the IC50 in data set [1] is 0.4 µM; in data set [2] it was over 10 µM; in data set [3], over 10 µM; in data set [4] it was 0.95 µM; in data set [5] it was over 10 µM; in [6] it was over 10 µM. Besides, in [7], the EC50 came to 1.66 µM. The CC50 at 96 h in [8] came out at 17.5 µM.

As for `CC1CN(c2ccc3nc(-c4cccc5c4OCO5)c(-c4ccncc4)n3n2)CC(C)N1C` (stereo unspecified), in data set [1], the IC50 came to 0.63 µM. For the same compound, the EC50 in data set [7] turned out to be 0.63 µM. Moreover, the CC50 at 96 h in [8] was over 50 µM.

The record behind these values is ChEMBL document CHEMBL3734718, “Development of new highly potent imidazo[1,2-b]pyridazines targeting Toxoplasma gondii calcium-dependent protein kinase 1” (Eur J Med Chem, 2015).
